Measured values pooled from the literature.
Each line is one published result; the experiments were not run side by side.
OPRK1: Kappa-type opioid receptor (OPRK1, Homo sapiens, UniProt P41145)
SIGMAR1: Sigma non-opioid intracellular receptor 1 (SIGMAR1, Homo sapiens, UniProt Q99720)
PPO3: PPO3 (Agaricus bisporus, UniProt C7FF04)
HTR2A: 5-hydroxytryptamine receptor 2A (HTR2A, Homo sapiens, UniProt P28223)
HRH4: Histamine H4 receptor (HRH4, Homo sapiens, UniProt Q9H3N8)

CNC(=O)[C@@]12C[C@@H]1[C@@H](n1ccc3c(NC)ncnc31)[C@H](O)[C@@H]2O  Ki (OPRK1; cell-free assay): > 10 µM
COc1ccc2c(ccn2CCCCN2CCc3cc(OC)c(OC)cc3C2)c1  Ki (SIGMAR1; ligand displacement, radioligand; cell membranes): 0.45 µM
CCNC(=O)[C@H]1O[C@@H](n2cnc3c(N)nc(NN=CC4CCC=CO4)nc32)[C@H](O)[C@@H]1O (stereo partly drawn)  Ki (Adenosine receptor A2a (ADORA2A, Homo sapiens, UniProt P29274); ligand displacement, radioligand): 0.00664 µM
CCCn1nc(C(=O)N2CCCCC2)c2c1CCC(NCCNC(=N)N)C2 (stereo not drawn)  Ki (SIGMAR1; ligand displacement, radioligand): > 10 µM
CC(C)C(=O)Nc1ccc([N+](=O)[O-])c(C(F)(F)F)c1  Ki (Hepatic sodium/bile acid cotransporter (SLC10A1, Homo sapiens, UniProt Q14973); transporter uptake, inhibitor): 113 µM
Nc1nc(N)c(N=Nc2ccc([N+](=O)[O-])cc2)c(N)n1  Ki (PPO3; enzyme activity, inhibitor): 4.62 µM
CCCc1ccc(CCc2ccc(-c3noc([C@@H]4CCCN4C(=N)N)n3)cc2C(F)(F)F)cc1  Ki (Sphingosine kinase 1 (SPHK1, Homo sapiens, UniProt Q9NYA1); enzyme activity, inhibitor): 17 µM
O[C@@H]1[C@H](O)[C@@H]2C[C@@H]2[C@H]1n1cnc2c(NCC(c3ccccc3)c3ccccc3)nc(C#Cc3ccccc3)nc21  Ki (OPRK1; cell-free assay): > 10 µM
CC1Cc2ccccc2N1C(=O)NCCCCN(C)[C@@H]1Cc2cccc3[nH]c(=O)n(c23)C1 (mixture of isomers)  Ki (HTR2A; ligand displacement, radioligand): 3.09 µM
CCCn1nc(C(=O)N2CCCCC2)c2c1CCC(NCCCN1CCCC1=O)C2 (stereo not drawn)  Ki (SIGMAR1; ligand displacement, radioligand): > 10 µM
O=C(c1cccc(/N=N/c2cccc(OCCCN3CCCCC3)c2)c1)N1CCCC1  Ki (HRH4; ligand displacement, radioligand): > 10 µM
Cc1ccc(C(C)C)cc1NC(=O)COC(=O)/C=C/c1ccccc1O  Ki (PPO3; enzyme activity, inhibitor): 2.2 µM
CNC(=O)[C@@]12C[C@@H]1[C@@H](n1cnc3c(NCc4cccc(Cl)c4)nc(C#Cc4ccccc4)nc31)[C@H](O)[C@@H]2O  Ki (OPRK1; cell-free assay): > 10 µM
Cc1nc2n(c(=O)c1CCN1CCCCC1)CCCC2  Ki (HTR2A; ligand displacement, radioligand; cell membranes): ~5 µM
CC(=O)Nc1ccc(N=Nc2c(N)nc(N)nc2N)cc1  Ki (PPO3; enzyme activity, inhibitor): 4.98 µM
CCCn1nc(C(=O)N2CCCCC2)c2c1CCC(N1CCc3ccccc3C1)C2 (stereo not drawn)  Ki (SIGMAR1; ligand displacement, radioligand): > 10 µM
CCOC(=O)[C@](CC)(CCCS(=O)(=O)CCOCCOCCNC(=O)OC(C)(C)C)NC(=O)c1ccc(C2CC2)c(Cc2ccc(F)cc2)n1  Ki (Cannabinoid receptor 1 (CNR1, Homo sapiens, UniProt P21554); ligand displacement, radioligand; cell membranes): 0.19 µM
CCCn1nc(C(=O)N(C)C)c2c1CCC(NCc1ccc(OC)cc1OC)C2 (stereo not drawn)  Ki (SIGMAR1; ligand displacement, radioligand): > 10 µM
Cc1nc2n(c(=O)c1CCN)CCCC2  Ki (HTR2A; ligand displacement, radioligand; cell membranes): > 10 µM
COc1ccc(N=Nc2c(N)nc(N)nc2N)cc1  Ki (PPO3; enzyme activity, inhibitor): 7.63 µM
CNC(=O)[C@@]12C[C@@H]1[C@@H](n1cnc3c(NC4CC4c4ccccc4)nc(C#Cc4ccccc4)nc31)[C@H](O)[C@@H]2O (mixture of isomers)  Ki (OPRK1; cell-free assay): > 10 µM
CCCn1nc(C(=O)N2CCCCC2)c2c1CCC(N1CCC(c3ccncc3)CC1)C2 (stereo not drawn)  Ki (SIGMAR1; ligand displacement, radioligand): > 10 µM
CNC(=O)[C@@]12C[C@@H]1[C@@H](n1cnc3c(NCc4cccc(Cl)c4)nc(Cl)nc31)[C@H](O)[C@@H]2O  Ki (OPRK1; cell-free assay): > 10 µM
COc1ccccc1N1CCN(C/C=C/CNC(=O)c2cc3cc(OCCOCCF)ccc3[nH]2)CC1  Ki (SIGMAR1; cell-free assay): > 10 µM
CNC(=O)[C@H]1O[C@@H](n2cnc3c(NC)nc(C#Cc4ccc(Cl)s4)nc32)[C@H](O)[C@@H]1O  Ki (OPRK1; cell-free assay): > 10 µM
CC[C@H](C)[C@H](NC(=O)[C@H](CCC(=O)O)NC(=O)[C@H](CC(=O)O)NC(=O)CNC(=O)[C@H](CC(C)C)NC(=O)[C@H](CCCNC(=N)N)NC(=O)[C@H](CCC(N)=O)NC(=O)[C@H](CC(C)C)NC(=O)[C@H](CO)NC(=O)[C@H](CCC(N)=O)NC(=O)[C@@H](NC(=O)[C@H](CC(C)C)NC(=O)[C@H](Cc1c[nH]c2ccccc12)NC(=O)[C@@H](NC(=O)[C@H](CCC(=O)O)NC(=O)[C@@H]1CCCN1C(=O)[C@H](CCCNC(=N)N)NC(C)=O)[C@@H](C)CC)[C@@H](C)O)C(=O)N[C@@H](CC(N)=O)C(=O)N[C@@H](C)C(=O)N[C@@H](Cc1ccc(O)cc1)C(=O)N[C@@H](Cc1ccc(O)cc1)C(=O)N[C@@H](C)C(=O)N[C@@H](CCCNC(=N)N)C(N)=O  Ki (Bcl-2-like protein 1 (BCL2L1, Homo sapiens, UniProt Q07817); ligand displacement, FP): ~2.1 µM
CCCNc1nc(C#Cc2ccc(Cl)s2)nc2c1ncn2[C@H]1[C@H](O)[C@H](O)[C@]2(C(=O)NC)C[C@H]12  Ki (OPRK1; cell-free assay): > 10 µM
O=C1NC(c2ccccc2)(c2ccccc2)C(=O)N1CCCN1CCCCC1  Ki (HRH4; ligand displacement, radioligand; cell membranes): > 10 µM
CCNc1nc(C#Cc2ccccc2)nc2c1ncn2[C@H]1[C@H](O)[C@H](O)[C@@H]2C[C@@H]21  Ki (OPRK1; cell-free assay): > 10 µM
Cc1cccc(CN2CCCC(C(=O)NCCc3cccnc3)CC2)n1 (stereo not drawn)  Ki (OPRK1; cell-free assay): > 10 µM
